Test results taken from ChEMBL document CHEMBL3596156, “Synthesis and bioevaluation of heterocyclic derivatives of Cleistanthin-A” (Bioorg Med Chem, 2015).
pIC50: −log10 of the molar value. Activity calls are given as the source filed them. The calls are words filed in the database; no cut-off is given here.

Experiments:
HepG2 [1] = experiment: Cytotoxicity against human HepG2 cells assessed as inhibition of cell proliferation after 72 hrs by MTT assay; format: functional, cell-based; conditions: HepG2, 72 h
Method in brief: (§1)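 MTT antiproliferation screen across HCT-116, HepG2, A549 and HeLa tumour lines, with WRL-68 normal cells run in parallel.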

A549 = experiment: Cytotoxicity against human A549 cells assessed as inhibition of cell proliferation after 72 hrs by MTT assay; format: functional, cell-based; conditions: A549, 72 h; method in brief: as §1
HeLa = experiment: Cytotoxicity against human HeLa cells assessed as inhibition of cell proliferation after 72 hrs by MTT assay; format: functional, cell-based; method in brief: as §1
HCT-116 = experiment: Cytotoxicity against human HCT116 cells assessed as inhibition of cell proliferation after 72 hrs by MTT assay; format: functional, cell-based; conditions: HCT-116, 72 h; method in brief: as §1
WRL68 = experiment: Cytotoxicity against human WRL68 cells assessed as inhibition of cell proliferation after 72 hrs by MTT assay; format: cell-based; conditions: WRL68, 72 h; method in brief: as §1
HepG2 [2] = experiment: Cytotoxicity against human HepG2 cells assessed as inhibition of cell viability at 15 to 60 nM after 24 to 72 hrs by MTT assay; format: functional, cell-based
Method in brief: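 HepG2 cells exposed to 0, 15, 30 or 60 nM for 24, 48 and 72 h; viability read by MTT.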

HepG2 [3] = experiment: Inhibition of V-ATPase in human HepG2 cells assessed as release of phosphate at 30 nM after 48 hrs by colorimetric assay relative to control; values are per cent of control
HepG2 [4] = experiment: Inhibition of V-ATPase in human HepG2 cells assessed as decrease in lysosomal pH at 60 nM after 48 hrs by LysoTracker Red staining-based confocal microscopic analysis relative to control; format: cell-based
Method in brief: (§2)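 HepG2 cells stained with LysoTracker Red (pH-sensitive dye), then loaded sequentially with the agent. Test concentrations were 0, 15, 30 or 60 nM; diphyllin was used at 1 µM as positive control. Cells were exposed for 48 h, and lysosomal acidity was judged by red fluorescence on confocal microscopy versus untreated cells.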

HepG2 [5] = experiment: Inhibition of V-ATPase in human HepG2 cells assessed as decrease in cytosolic pH at 15 to 60 nM after 24 to 48 hrs by BCECF-AM probe-based spectrofluorophotometric analysis; format: cell-based
HepG2 [6] = experiment: Inhibition of V-ATPase in human HepG2 cells assessed as release of phosphate at 60 nM after 48 hrs by colorimetric assay relative to control; values are per cent of control
HepG2 [7] = experiment: Inhibition of V-ATPase in human HepG2 cells assessed as release of phosphate at 15 to 60 nM after 48 hrs by colorimetric assay; format: cell-based
Method in brief: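 HepG2 cells treated 48 h with 0, 15, 30 or 60 nM, diphyllin as positive control. V-ATPase activity then measured using a commercial V-ATPase activity assay kit.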

HepG2 [8] = experiment: Inhibition of V-ATPase in human HepG2 cells assessed as decrease in lysosomal pH at 1 uM after 48 hrs by LysoTracker Red staining-based confocal microscopic analysis relative to control; format: cell-based; method in brief: as §2

In the case of `COc1cc2c(O[C@@H]3OC[C@@H](OC)[C@H](OC)[C@H]3OCCCCCCCCN3CCCCC3)c3c(c(-c4ccc5c(c4)OCO5)c2cc1OC)C(=O)OC3`, the pIC50 (HepG2 [1]) was 7.28, the pIC50 (A549) was less than 6.70 and the pIC50 (HeLa) was less than 6.70. The pIC50 (HCT-116) was 7.82 and the pIC50 (WRL68) was less than 6.70.
With `COc1cc2c(O[C@@H]3OC[C@@H](OC)[C@H](OC)[C@H]3OCCCCCCN3CCC(O)CC3)c3c(c(-c4ccc5c(c4)OCO5)c2cc1OC)C(=O)OC3` the pIC50 (HepG2 [1]) was 7.52, the pIC50 (A549) was 7.64 and the pIC50 (HeLa) was 7.49. It also gave a pIC50 (HCT-116) of 7.66 and a pIC50 (WRL68) of less than 6.70.
`COc1cc2c(O[C@@H]3OC[C@@H](OC)[C@H](OC)[C@H]3OCCCCCCCN3CCOCC3)c3c(c(-c4ccc5c(c4)OCO5)c2cc1OC)C(=O)OC3` gave a pIC50 (HepG2 [1]) of 7.37, a pIC50 (A549) of 7.64 and a pIC50 (HeLa) of 7.55. The pIC50 (HCT-116) was 7.55 and the pIC50 (WRL68) was less than 6.70.
Compound `COc1cc2c(O[C@@H]3OC[C@@H](OC)[C@H](OC)[C@H]3OCCCCCCCCN3CCN(CCO)CC3)c3c(c(-c4ccc5c(c4)OCO5)c2cc1OC)C(=O)OC3` has a pIC50 (HepG2 [1]) of 7.60, a pIC50 (A549) of 7.54 and a pIC50 (HeLa) of 7.26. It also gave a pIC50 (HCT-116) of 7.57 and a pIC50 (WRL68) of less than 6.70.
With `COc1cc2c(O[C@@H]3OC[C@@H](OC)[C@H](OC)[C@H]3OCCCCCCCN3CCC(O)CC3)c3c(c(-c4ccc5c(c4)OCO5)c2cc1OC)C(=O)OC3` the pIC50 (HepG2 [1]) was less than 6.70, the pIC50 (A549) was less than 6.70 and the pIC50 (HeLa) was less than 6.70. For the same compound, the pIC50 (HCT-116) was 7.14 and the pIC50 (WRL68) was less than 6.70.
`COc1cc2c(O[C@@H]3OC[C@@H](OC)[C@H](OC)[C@H]3OCCCCCCN3CCOCC3)c3c(c(-c4ccc5c(c4)OCO5)c2cc1OC)C(=O)OC3` was tested, and the inhibition (HepG2 [2]) was “Active”, the pIC50 (HepG2 [1]) was 7.52 and the level, % of control (HepG2 [3]) was 62%. The pIC50 (A549) was 7.59, the pIC50 (HeLa) was 7.70 and the pIC50 (HCT-116) was 7.68. The inhibition (HepG2 [4]) was “Active”, the inhibition (HepG2 [5]) was “Active” and the level, % of control (HepG2 [6]) was 56%. The pIC50 (WRL68) was less than 6.70.
`COc1cc2c(O[C@@H]3OC[C@@H](OC)[C@H](OC)[C@H]3OCCCCCCN3CCN(C)CC3)c3c(c(-c4ccc5c(c4)OCO5)c2cc1OC)C(=O)OC3` showed a pIC50 (HepG2 [1]) of 7.41, a pIC50 (A549) of 7.44 and a pIC50 (HeLa) of 7.49. The pIC50 (HCT-116) was 7.49 and the pIC50 (WRL68) was less than 6.70.
With `COc1cc2c(O[C@@H]3OC[C@@H](OC)[C@H](OC)[C@H]3OCCCCCCCN3CCN(CCO)CC3)c3c(c(-c4ccc5c(c4)OCO5)c2cc1OC)C(=O)OC3` the pIC50 (HepG2 [1]) was less than 6.70, the pIC50 (A549) was less than 6.70 and the pIC50 (HeLa) was less than 6.70. It also gave a pIC50 (HCT-116) of 7.54 and a pIC50 (WRL68) of less than 6.70.
`COc1cc2c(O[C@@H]3OC[C@@H](OC)[C@H](OC)[C@H]3OCCCCCCCCN3CCOCC3)c3c(c(-c4ccc5c(c4)OCO5)c2cc1OC)C(=O)OC3` showed a pIC50 (HepG2 [1]) of 7.59, a pIC50 (A549) of 7.59 and a pIC50 (HeLa) of 7.35. For the same compound, the pIC50 (HCT-116) was 7.60 and the pIC50 (WRL68) was less than 6.70.
For `COc1cc2c(O[C@@H]3OC[C@@H](OC)[C@H](OC)[C@H]3OCCCCCCCCN3CCN(C)CC3)c3c(c(-c4ccc5c(c4)OCO5)c2cc1OC)C(=O)OC3`, the pIC50 (HepG2 [1]) was 7.41, the pIC50 (A549) was 7.60 and the pIC50 (HeLa) was 7.04. For the same compound, the pIC50 (HCT-116) was 7.96 and the pIC50 (WRL68) was less than 6.70.
In the case of `COc1cc2c(O[C@@H]3OC[C@@H](OC)[C@H](OC)[C@H]3OCCCCCCN3CCN(CCO)CC3)c3c(c(-c4ccc5c(c4)OCO5)c2cc1OC)C(=O)OC3`, the pIC50 (HepG2 [1]) was 7.48, the pIC50 (A549) was 7.72 and the pIC50 (HeLa) was 7.60. The pIC50 (HCT-116) was 7.64 and the pIC50 (WRL68) was less than 6.70.
With `COc1cc2c(O[C@@H]3OC[C@@H](OC)[C@H](OC)[C@H]3O)c3c(c(-c4ccc5c(c4)OCO5)c2cc1OC)C(=O)OC3` [CLEISTANTHIN] the pIC50 (HepG2 [1]) was 8.10, the pIC50 (A549) was 8.40 and the pIC50 (HeLa) was 7.72. It also gave a pIC50 (HCT-116) of 9.00 and a pIC50 (WRL68) of less than 6.70.
`COc1cc2c(O)c3c(c(-c4ccc5c(c4)OCO5)c2cc1OC)C(=O)OC3` was tested, and the inhibition (HepG2 [7]) was “Active” and the inhibition (HepG2 [8]) was “Active”.
For `COc1cc2c(O[C@@H]3OC[C@@H](OC)[C@H](OC)[C@H]3OCCCCCCCN3CCN(C)CC3)c3c(c(-c4ccc5c(c4)OCO5)c2cc1OC)C(=O)OC3`, the pIC50 (HepG2 [1]) was 7.39, the pIC50 (A549) was 7.64 and the pIC50 (HeLa) was 7.29. For the same compound, the pIC50 (HCT-116) was 7.57 and the pIC50 (WRL68) was less than 6.70.
Compound `COc1cc2c(O[C@@H]3OC[C@@H](OC)[C@H](OC)[C@H]3OCCCCCCCCN3CCC(O)CC3)c3c(c(-c4ccc5c(c4)OCO5)c2cc1OC)C(=O)OC3` has a pIC50 (HepG2 [1]) of less than 6.70, a pIC50 (A549) of 7.59 and a pIC50 (HeLa) of 7.00. The pIC50 (HCT-116) was 7.92 and the pIC50 (WRL68) was less than 6.70.
`COc1cc2c(O[C@@H]3OC[C@@H](OC)[C@H](OC)[C@H]3OCCCCCCN3CCCCC3)c3c(c(-c4ccc5c(c4)OCO5)c2cc1OC)C(=O)OC3` showed a pIC50 (HepG2 [1]) of 7.47, a pIC50 (A549) of 7.59 and a pIC50 (HeLa) of 7.44. For the same compound, the pIC50 (HCT-116) was 7.64 and the pIC50 (WRL68) was less than 6.70.
